Laboratory results: ChEMBL document CHEMBL1133663, “Synthesis and biological evaluation of 3,4-diaryloxazolones: A new class of orally active cyclooxygenase-2 inhibitors” (J Med Chem, 2000)

What was measured:
[1] = molecular target: Prostaglandin G/H synthase 1 (Homo sapiens, UniProt P23219)
Rattus norvegicus [2] = assay: In vivo inhibition of carrageenan-induced hyperalgesia in rats; type: functional
In short: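 Fasted male Wistar rats (200-230 g) given oral drug, then 0.1 mL 1% carrageenan into the left hind paw 1 h later. At 5 h, walking difficulty was scored 0-2 by a blinded observer. Percentage inhibition was taken against vehicle, and ED50 was found by linear regression over four doses (6-8 rats/group).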

Rattus norvegicus [3] = assay: Inhibition of carrageenan paw edema in rats; type: functional
In short: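 Fasted male Wistar rats (150-175 g, 6/group) dosed orally in 0.5% methyl cellulose/0.1% Tween (10 mL/kg). One hour later, 0.1 mL 1% carrageenan in saline was given subcutaneously into the left hind paw.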

Rattus norvegicus [4] = assay: In vivo inhibition of adjuvant arthritis in rats; type: functional
Rattus norvegicus [5] = assay: Effect on perforated ulcers(PU) at the dose of 100 mg/kg.; type: functional
In short: (§1)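 Male Wistar rats (150-175 g), fed freely, 10/group, dosed orally once daily for 4 consecutive days in 0.5% methyl cellulose/0.1% Tween. Anaesthetised 24 h after last dose; cardiac blood taken for hemoglobin. Whole intestine opened and scored macroscopically for perforated and nonperforated ulcers (index 0-3); value is ulcer score per incidence (% animals with ulcers).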

Rattus norvegicus [6] = assay: In vivo inhibition of pyresis in rats; type: functional
In short: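 Male Wistar rats (180-200 g, 6/group) were injected subcutaneously with 15% yeast extract in saline ([…]) and fasted overnight. Next morning rectal temperature was taken, and oral dosing followed 1 h later. Temperature was recorded hourly for 5 h.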

Rattus norvegicus [7] = assay: Effect on non perforated ulcers(NPU) at the dose of 100 mg/kg.; type: functional
In short: as §1

Rattus norvegicus [8] = species on record: Rattus norvegicus; assay: Hemoglobin levels in the different assays ranged from 11.5-14.7 g/dl.; type: functional
Rattus norvegicus [9] = assay: In vivo inhibition of carrageenan-induced air pouch in rats; type: functional
In short: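 Air pouch made in fasted male Wistar rats (150-175 g, 6/group) by injecting 20 mL air subcutaneously on the back on day 0. Oral gavage on day 3, then 5 mL 0.4% carrageenan into the pouch 1 h later.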

Rattus norvegicus [10] = assay: Effect on non perforated ulcers(NPU) at the dose of 10 mg/kg.; type: functional
In short: as §1

Rattus norvegicus [11] = assay: Effect on perforated ulcers(PU) at the dose of 10 mg/kg.; type: functional
In short: as §1

Prostaglandin G/H synthase 1, sequence (P23219 whole entry): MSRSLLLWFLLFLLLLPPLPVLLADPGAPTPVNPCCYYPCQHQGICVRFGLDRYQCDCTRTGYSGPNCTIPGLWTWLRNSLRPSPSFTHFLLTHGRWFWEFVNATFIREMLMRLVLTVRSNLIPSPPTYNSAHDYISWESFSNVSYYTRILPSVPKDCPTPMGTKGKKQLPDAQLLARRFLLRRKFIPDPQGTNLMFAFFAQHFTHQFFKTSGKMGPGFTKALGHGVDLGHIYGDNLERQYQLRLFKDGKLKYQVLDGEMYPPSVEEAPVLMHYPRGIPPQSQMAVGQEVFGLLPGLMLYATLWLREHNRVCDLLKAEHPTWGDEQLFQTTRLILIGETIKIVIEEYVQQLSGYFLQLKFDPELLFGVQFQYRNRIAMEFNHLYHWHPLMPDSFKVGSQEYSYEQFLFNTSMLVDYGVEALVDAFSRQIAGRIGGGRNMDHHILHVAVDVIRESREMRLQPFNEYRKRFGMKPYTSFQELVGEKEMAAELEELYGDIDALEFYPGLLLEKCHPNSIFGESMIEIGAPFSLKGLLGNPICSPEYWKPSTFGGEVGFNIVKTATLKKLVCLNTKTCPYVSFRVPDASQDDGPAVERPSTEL

Row | SMILES | IC50 [1] [µM] | ED50 (Rattus norvegicus [2]) [mg/kg] | ED35 (Rattus norvegicus [3]) [mg/kg] | ED50 (Rattus norvegicus [4]) [mg/kg] | Ulcer score (Rattus norvegicus [5]) | ED50 (Rattus norvegicus [6]) [mg/kg] | Ulcer score (Rattus norvegicus [7]) | Hgb levels (Rattus norvegicus [8]) [g/dL] | ED35 (Rattus norvegicus [9]) [mg/kg] | Ulcer score (Rattus norvegicus [10]) | Ulcer score (Rattus norvegicus [11])
1 | CS(=O)(=O)c1ccc(-c2coc(=O)n2-c2ccc(F)cc2)cc1 | 5.1 | 2.5 | 0.6 | 2.8 | – | – | – | – | – | – | –
2 | Cc1cccc(-n2c(-c3ccc(S(N)(=O)=O)cc3)c(C)oc2=O)c1 | 16.9 | – | – | – | – | – | – | – | – | – | –
3 | COc1ccc(-n2c(-c3ccc(S(N)(=O)=O)cc3)coc2=O)cc1F | 5.1 | – | 3 | – | – | – | – | – | – | – | –
4 | Cc1cccc(-n2c(-c3ccc(S(N)(=O)=O)cc3)coc2=O)c1 | 6.6 | 7.2 | 0.9 | 0.6 | 0 | 1.8 | 0 | 12.8 | 0.47 | – | –
5 | NS(=O)(=O)c1ccc(-c2coc(=O)n2-c2ccc(Cl)c(Cl)c2)cc1 | 1.5 | – | – | – | – | – | – | – | – | – | –
6 | NS(=O)(=O)c1ccc(-c2coc(=O)n2-c2ccc(C(F)(F)F)cc2)cc1 | > 100 | 8.1 | 2.4 | 1 | 0 | 11 | 0 | 11.5 | 2.6 | – | –
7 | NS(=O)(=O)c1ccc(-c2coc(=O)n2-c2cccc3ccccc23)cc1 | 37.1 | – | – | – | – | – | – | – | – | – | –
8 | Cc1ccc(-n2c(-c3ccc(S(C)(=O)=O)cc3)coc2=O)cc1 | 11.6 | – | – | – | – | – | – | – | – | – | –
9 | CCc1ccc(-n2c(-c3ccc(S(C)(=O)=O)cc3)coc2=O)cc1 | 42.4 | – | – | – | – | – | – | – | – | – | –
10 | NS(=O)(=O)c1ccc(-c2coc(=O)n2-c2cccc(Cl)c2)cc1 | 10.8 | – | 1.3 | – | – | – | – | – | – | – | –
11 | CS(=O)(=O)c1ccc(-c2coc(=O)n2-c2ccc(C(F)(F)F)cc2)cc1 | > 100 | – | – | – | – | – | – | – | – | – | –
12 | NS(=O)(=O)c1ccc(-c2coc(=O)n2-c2ccc(C(=O)O)cc2)cc1 | > 100 | – | – | – | – | – | – | – | – | – | –
13 | CS(=O)(=O)c1ccc(-c2coc(=O)n2-c2ccc(F)cc2F)cc1 | 6.94 | 21 | 1.4 | 2.5 | – | – | – | – | – | – | –
14 | Cc1oc(=O)n(-c2ccc(Cl)c(Cl)c2)c1-c1ccc(S(N)(=O)=O)cc1 | 8.7 | 3 | 4.4 | 1.6 | 0 | 8.7 | 0 | 14.6 | 0.85 | – | –
15 | NS(=O)(=O)c1ccc(-c2coc(=O)n2-c2ccccc2F)cc1 | 27.9 | 2.7 | 1.7 | 0.27 | 0 | 1.2 | 0 | 11.6 | 1.6 | – | –
16 | NS(=O)(=O)c1ccc(-c2coc(=O)n2C2CCCCC2)cc1 | > 100 | – | – | – | – | – | – | – | – | – | –
17 | Cc1ccccc1-n1c(-c2ccc(S(N)(=O)=O)cc2)coc1=O | 29 | – | – | – | – | – | – | – | – | – | –
18 | NS(=O)(=O)c1ccc(-c2coc(=O)n2-c2ccc(F)cc2F)cc1 | 15.3 | – | – | – | – | – | – | – | – | – | –

Row | SMILES | IC50 [1] [µM] | ED50 (Rattus norvegicus [2]) [mg/kg] | ED35 (Rattus norvegicus [3]) [mg/kg] | ED50 (Rattus norvegicus [4]) [mg/kg] | Ulcer score (Rattus norvegicus [5]) | ED50 (Rattus norvegicus [6]) [mg/kg] | Ulcer score (Rattus norvegicus [7]) | Hgb levels (Rattus norvegicus [8]) [g/dL] | ED35 (Rattus norvegicus [9]) [mg/kg] | Ulcer score (Rattus norvegicus [10]) | Ulcer score (Rattus norvegicus [11])
19 | CS(=O)(=O)c1ccc(-c2coc(=O)n2-c2ccc(Cl)cc2)cc1 | 13.6 | – | 10 | – | – | – | – | – | – | – | –
20 | CS(=O)(=O)c1ccc(-c2coc(=O)n2-c2ccccc2F)cc1 | 13.4 | 32 | 2.4 | > 3 | – | – | – | – | – | – | –
21 | COc1ccc(-n2c(-c3ccc(S(N)(=O)=O)cc3)coc2=O)cc1 | 0.9 | – | – | – | – | – | – | – | – | – | –
22 | Cc1ccc(-n2c(-c3ccc(S(N)(=O)=O)cc3)coc2=O)cc1 | 10.9 | 3.8 | 0.7 | 0.34 | 0 | 3.3 | 0 | 12.9 | 1.7 | – | –
23 | NS(=O)(=O)c1ccc(-c2coc(=O)n2-c2ccc(Cl)cc2)cc1 | 7 | 0.5 | 1.6 | 0.2 | 3 | 2.3 | 2.1 | 12.5 | 1.2 | – | –
24 | NS(=O)(=O)c1ccc(-c2coc(=O)n2-c2ccc(F)cc2)cc1 | 13.2 | 3.9 | 2 | 0.6 | 0 | 2.4 | 0 | 12.6 | 0.4 | – | –
25 | NS(=O)(=O)c1ccc(-c2coc(=O)n2-c2ccccc2Cl)cc1 | 35.4 | – | – | – | – | – | – | – | – | – | –
26 | CS(=O)(=O)c1ccc(-c2coc(=O)n2-c2ccccc2)cc1 | 33.6 | – | – | – | – | – | – | – | – | – | –
27 | NS(=O)(=O)c1ccc(-c2coc(=O)n2-c2ccccc2)cc1 | 24.4 | 1.1 | 0.4 | 0.15 | 0 | 0.5 | 0 | 14.8 | 1.2 | – | –
28 | Cc1oc(=O)n(-c2ccc(F)cc2)c1-c1ccc(S(N)(=O)=O)cc1 | 45.8 | 14 | 1.1 | 3 | – | – | – | – | – | – | –
29 | CCc1ccc(-n2c(-c3ccc(S(N)(=O)=O)cc3)coc2=O)cc1 | 10.4 | – | – | – | – | – | – | – | – | – | –
30 | NS(=O)(=O)c1ccc(-c2coc(=O)n2-c2cccc(C(=O)O)c2)cc1 | > 100 | – | – | – | – | – | – | – | – | – | –
31 | Cc1ccc(-n2c(-c3ccc(S(N)(=O)=O)cc3)c(C)oc2=O)cc1 | 43.5 | – | 2.6 | – | – | – | – | – | – | – | –
32 | COc1ccc(-n2c(-c3ccc(S(N)(=O)=O)cc3)coc2=O)cc1Cl | 5.8 | – | 2.4 | – | – | – | – | – | – | – | –
33 | Cc1oc(=O)n(-c2ccccc2)c1-c1ccc(S(N)(=O)=O)cc1 | 49.3 | 7.7 | 1.7 | > 3 | – | – | – | – | – | – | –
34 | Cc1ccc(-c2cc(C(F)(F)F)nn2-c2ccc(S(N)(=O)=O)cc2)cc1 [CELECOXIB] | – | 6.2 | 1.1 | 0.5 | 0 | 0.6 | 0 | 13.2 | 3 | – | –
35 | COc1ccc2c(c1)c(CC(=O)O)c(C)n2C(=O)c1ccc(Cl)cc1 [INDOMETHACIN] | – | 1.2 | 1 | 0.22 | – | 1.5 | – | 5.7 | 2 | 300 | 280
36 | COc1ccc2cc([C@H](C)C(=O)O)ccc2c1 [NAPROXEN] | – | 5.2 | 0.45 | 6.1 | – | 0.8 | – | 7.5 | 1.4 | – | –
